TRPC4 agonist: TRPC4 (mouse) channel activation; Q9QUQ5; HEK293 TRPC4beta/mu-opioid, Fluo4 calcium fluorescence; stronger effect = higher value; B-score at 10 µM; 310,000 compounds, 0.49% hits; AID 2237;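 active = B-score above 5 SD of library B-scores, and initial fluorescence ratio not above library mean plus 5 SD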;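 also: positive B-score marks a calcium rise read as TRPC4 activation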
Target sequence (Q9QUQ5 whole entry, looked up): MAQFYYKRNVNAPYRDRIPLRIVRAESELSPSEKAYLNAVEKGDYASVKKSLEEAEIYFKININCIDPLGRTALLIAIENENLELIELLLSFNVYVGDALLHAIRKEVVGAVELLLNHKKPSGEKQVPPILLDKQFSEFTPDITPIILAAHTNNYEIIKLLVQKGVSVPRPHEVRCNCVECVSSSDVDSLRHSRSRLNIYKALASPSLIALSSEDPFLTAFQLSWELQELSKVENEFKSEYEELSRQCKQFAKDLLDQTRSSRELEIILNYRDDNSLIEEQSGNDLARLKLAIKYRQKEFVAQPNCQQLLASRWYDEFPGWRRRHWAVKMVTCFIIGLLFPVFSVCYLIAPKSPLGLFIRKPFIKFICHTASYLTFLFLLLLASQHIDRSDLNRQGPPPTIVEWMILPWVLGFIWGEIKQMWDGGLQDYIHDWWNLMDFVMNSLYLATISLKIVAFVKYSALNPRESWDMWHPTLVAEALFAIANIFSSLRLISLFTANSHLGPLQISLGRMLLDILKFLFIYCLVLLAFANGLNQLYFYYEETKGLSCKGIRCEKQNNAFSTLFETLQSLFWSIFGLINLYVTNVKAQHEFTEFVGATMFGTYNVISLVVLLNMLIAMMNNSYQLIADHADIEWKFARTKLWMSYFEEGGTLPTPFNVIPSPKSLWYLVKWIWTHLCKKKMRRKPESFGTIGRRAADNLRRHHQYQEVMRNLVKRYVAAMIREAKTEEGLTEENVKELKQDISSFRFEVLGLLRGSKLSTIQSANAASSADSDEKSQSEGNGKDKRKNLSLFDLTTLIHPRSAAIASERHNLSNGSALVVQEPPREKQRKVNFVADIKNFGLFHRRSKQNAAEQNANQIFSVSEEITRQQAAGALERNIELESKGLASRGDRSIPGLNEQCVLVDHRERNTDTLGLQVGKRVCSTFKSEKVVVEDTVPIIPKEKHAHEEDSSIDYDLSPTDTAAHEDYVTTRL
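Assay system: HEK293 cells stably co-expressing mouse TRPC4beta and mu-opioid receptor / Timing: Fluo4 dye loading 45 min at room temperature, 110 s recording / Signal: Fluo4 calcium-sensitive dye fluorescence, kinetic, 1 Hz baseline / Read-out: integrated baseline-normalised fluorescence ratio, converted to per-well B score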
TRPC4 inh: TRPC4 (mouse) channel inhibition; Q9QUQ5; 300,000 compounds, 0.39% hits; B-score at 10 µM; HEK293 TRPC4beta/mu-opioid, DAMGO-evoked Fluo4 calcium flux; stronger effect = lower value;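 active = B-score over 3 SD under the library average, no early fluorescence shift, positive overall ratio signal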
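test system = HEK293 cells with stable TRPC4beta plus mu-opioid receptor expression | detection = Fluo4 Ca2+ flux fluorescence | read-out = integrated fluorescence ratio relative to baseline, converted to per-well B score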
TRPC6 activator: mouse TRPC6 channel activation. AID 2550. HEK293-TRPC6 membrane potential dye fluorescence; stronger effect = higher value. Q61143. B-score at 10 µM. 310,000 compounds, 0.13% hits;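 active = B-score of the integrated fluorescence ratio above library mean plus 3 SD, and starting fluorescence ratio within library mean plus 5 SD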;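 also: higher score means more depolarization so channel activation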
CR mimetic SO: lowers age-related superoxide in aged yeast cells | superoxide response (% of plate mean), % at 10 µM | S. cerevisiae aged cells, superoxide DHE fluorescence; stronger effect = lower value | AID 2690 | 330,000 compounds, 0.18% hits;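 active = superoxide response under a set limit, about three screen SD below normal, cut at about 65% in these data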;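 also: yeast aged for seven days with compound at 30 °C before DHE staining; 100% = average MFI of all compound-treated wells on the plate with controls excluded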
TRPC6 inh: inhibitors of mouse TRPC6 channel | B-score at 10 µM | AID 2553 | 310,000 compounds, 1.1% hits | HEK293-TRPC6, membrane potential dye, ACh-evoked depolarization; stronger effect = lower value;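 active = B-score under library mean minus 3 SD, initial fluorescence not abnormally high, positive integrated signal ratio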;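 also: B-score derived from integrated fluorescence ratio over the kinetic read; more negative B-score means stronger inhibition of depolarization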
TRPC4 potent: TRPC4 (mouse) allosteric potentiation. AID 2227. 310,000 compounds, 0.42% hits. Q9QUQ5. HEK293 TRPC4beta/mu-opioid, DAMGO EC20, Fluo-4 Ca2+ flux; stronger effect = higher value. B-score at 10 µM;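 active = B-score of calcium response area above 5 SD of library B-scores, with initial fluorescence ratio within 5 SD of library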;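 also: B-score of integrated fluorescence ratio over time as area under calcium response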
* marks the source's active call; other numbers are inactive results; i = inactive; x = not tested or not shown. A selection: hits, their analogues and other compounds. The true share with any hit is near 2.3%.

SMILES | TRPC4 agonist | TRPC4 inh | TRPC6 activator | CR mimetic SO | TRPC6 inh | TRPC4 potent
COc1ccccc1CC(Cc1nc2ccccc2[nH]1)c1nc2ccccc2[nH]1 (centres undefined) | i | -6* | i | 97 | i | i
CC(=O)N1N=C(c2c(-c3ccccc3)c3cc(C)ccc3[nH]c2=O)CC1c1ccco1 (centres undefined) | i | i | i | 106 | i | 24*
CCOC(=O)C1CCN(c2cc3c(cc2NC(=O)c2cc(OC)ccc2Br)n(C)c(=O)n3C)CC1 | i | i | i | 90 | i | 12*
CCCNCC(O)Cn1c2ccccc2n2c(=O)cc(C)c(C#N)c12 (centres undefined) | i | i | i | 97 | i | i
CCOC(=O)c1ccc(N(C(=O)c2ccco2)C(C(=O)NC2CCCCC2)c2ccncc2)cc1 (centres undefined) | i | i | i | 106 | i | i
CCOC(=O)CNC(=O)CSc1nnnn1-c1ccc(C)c(C)c1 | i | i | i | 97 | i | i
COCCN(CCOC)c1ncc(Cl)c(C(=O)c2c(C)cc3ccccn23)n1 | i | i | i | 79 | i | i
O=C(c1ccc2c(c1)OCO2)C1CCCN(Cc2ccccc2OC(F)F)C1 (centres undefined) | i | -7* | i | 109 | i | i
O=S(=O)(Nc1cc2nc3ccccc3nc2n1Cc1ccccc1)c1ccc(Cl)cc1 | i | i | 26* | 120 | i | i
O=C(CCN1C(=O)/C(=C\C=C\c2ccccc2)SC1=S)Nc1ccccc1C(=O)O | i | i | i | 97 | i | i
CCOc1cc(C)c(Cl)cc1S(=O)(=O)NCc1ccco1 | i | i | i | 92 | i | i
COc1ccc(-n2c(=S)[nH]c3c(sc(=S)n3-c3ccccc3)c2=O)c(OC)c1 | i | i | i | 93 | i | i
Cc1ccc(-c2cc(-c3cccs3)[nH]n2)c(O)c1 | i | i | i | 90 | i | i
Cc1cc(NC(=O)CCC(=O)N(Cc2ccco2)C2(C(=O)NC3CCCC3)CCC(C)CC2)no1 (centres undefined) | i | i | i | 97 | i | i
Cc1cccc(N2CCN(C(=O)c3cc4cc(F)ccc4[nH]3)CC2)c1C | i | i | i | 106 | i | i
O=C(c1ccc(N2CCCC2=O)cc1)N1CCN(c2ccccc2Cl)CC1 | x | x | x | 45* | x | x
Cc1ccccc1-c1nc(C#N)c(N2CCCCC2)o1 | i | i | i | 91 | i | i
CC1(NC(=O)c2cccc(S(=O)(=O)N3CCN(c4ccccc4)CC3)c2)CCS(=O)(=O)C1 (centres undefined) | i | i | i | 96 | i | i
CSc1ccccc1OCc1cc(C(=O)N(Cc2nccn2C)C(C)C)no1 | i | i | i | 96 | i | i
COc1ccccc1N1CCN(C(=O)CSc2nnc(NC(=O)C3CC3)s2)CC1 | i | i | i | 98 | i | i
Cc1ccc(-n2ncc3c(NCCCOC(C)C)ncnc32)c(C)c1 | i | i | i | 95 | i | i
COc1ccc(Br)cc1CN1CCCC(C(=O)N2CCCCCC2)C1 (centres undefined) | i | -6* | i | 112 | i | i
CC1CCN(C(=O)c2ccccc2NC(=O)c2cccs2)CC1 | i | i | i | 95 | i | i
Cc1cc(C)nc(/N=C(\N)Nc2ccc([N+](=O)[O-])cc2)n1 | i | i | i | 100 | i | i
Cc1c(NC(=O)Nc2ccc3c(c2)OCO3)cccc1[N+](=O)[O-] | i | i | i | 101 | i | i
SMILES | TRPC4 agonist | TRPC4 inh | TRPC6 activator | CR mimetic SO | TRPC6 inh | TRPC4 potent
O=C1c2ccccc2S(=O)(=O)c2cc(C(=O)N(c3ccccn3)c3ccccn3)ccc21 | 135* | i | i | 103 | i | i
CCOC(=O)N1CCN(C(=O)C(C)c2ccc([N+](=O)[O-])cc2)CC1 (centres undefined) | i | i | i | 99 | i | i
Cc1cccc(C(=O)NC(=S)NNC(=O)COc2c(C)cccc2C)c1 | 102* | i | i | 137 | i | i
C/C(=N\OC(=O)c1c(-c2ccccc2Cl)noc1C)c1nccs1 | i | i | i | 89 | i | i
O=C(NC1CCCCC1)N1CCN(C(c2ccccc2)c2ccccc2)CC1 | i | -6* | i | 96 | i | i
O=C(CSc1nnc(-c2ccc(Cl)cc2Cl)n1C1CCCCC1)N1CCCC1 | i | -6* | i | 101 | i | i
CCOc1ccccc1NS(=O)(=O)c1ccc2[nH]c(=O)[nH]c2c1 | i | i | i | 94 | i | 13*
NC(=S)N/N=C/c1c(O)ccc2ccccc12 | i | i | i | 99 | i | i
CN(C)CCOc1cc(Cl)cc(Cl)c1 | i | i | i | 96 | i | 26*
COCCn1c(SCC(=O)Nc2ccccc2OC)nc2c([nH]c3ccccc32)c1=O | i | -7* | i | 123 | i | i
Cc1ccc(NC2=NC3(CCCCC3)N=C(N)N2)c(C)c1 | i | i | i | 100 | i | i
CCCn1c(=O)c2ccccc2n2c(SCCOc3ccccc3)nnc12 | i | -7* | i | 102 | i | i
CCOC(=O)C1(CCc2ccccc2)CCN(Cc2c(O)cccc2OC)CC1 | 79* | i | i | 118 | i | i
COC(=O)c1sccc1NC(=S)N1CCCC(C)C1 (centres undefined) | i | i | i | 75 | i | i
COCC(C)OC(=O)C(C#N)c1nc2ccccc2nc1N1CCN(Cc2ccccc2)CC1 (centres undefined) | i | i | i | 97 | i | i
CCC1CCCCN1Cc1nc2c(c(=O)n(C)c(=O)n2C)n1Cc1ccccc1 (centres undefined) | i | -6* | i | 112 | i | i
Cc1ccc(-c2cc(C(=O)N3CCC(C)CC3)c3ccccc3n2)cc1 | i | i | i | 107 | i | 12*
CN(c1ccccc1)S(=O)(=O)c1ccc(Cl)c(C(=O)OCC(=O)NC2CCS(=O)(=O)C2)c1 (centres undefined) | i | i | i | 109 | i | i
CCCCN(CC)CCCNC(=O)c1ccc(CS(=O)(=O)c2ccccc2C)o1 | 68* | i | i | 103 | i | i
CCn1cc(CN2CCCC(C(=O)Nc3ccc(-c4nc5ccccc5[nH]4)cc3)C2)c(C)n1 (centres undefined) | 206* | i | i | 105 | i | i
COc1cccc2[nH]c3c(N4CCN(Cc5ccc6c(c5)OCO6)CC4)ncnc3c12 | i | i | i | 105 | -6.7* | i
